From PubChem BioAssay AID685 (PCMD, 2007)
Among all 30,000 compounds or so, about 80 (0.3%) were called active.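 The calls were made as follows: active = mutant and wild-type yeast strains alike exhibit over 30% growth inhibition; inconclusive = a strain exceeds 50% while the second remains under 30%; inactive = the rest.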 Only a selection was taken, and actives are over-represented in it overall.

Experiment: S. cerevisiae growth inhibition, turbidity – wild-type and eIF2Bepsilon R284H mutant, A595, cytotoxicity control for eIF2B function restoration project, primary screen (AID 685);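 also: 0% = untreated cell controls and 100% = YPD media blanks without cells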
Details: 16 h, stronger effect = higher value, screened at 25 µM (by protocol)
How it was run: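 System: S. cerevisiae wild-type or eIF2Bepsilon-R284H mutant strain; times: 16 h growth with compound, 30 °C; signal: absorbance at 595 nm (turbidity); measure: growth inhibition (%) versus cell controls and blanks; compound: 25 µM single dose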

[1] = S. cerevisiae eIF2Bepsilon-R284H mutant growth

| SMILES | growth inhibition [1] [%] | growth inhibition (S. cerevisiae wild-type growth) |
| --- | --- | --- |
| CCOC(=O)c1cc2c(ccn2C)n1CC(=O)N1CCC(C)CC1 | 4.55 | -20.7% (inactive) |
| O=S1(=O)C=C(SCCN2CCCC2)c2ccccc21 | 13.5 | 27.4% (inactive) |
| CCN(CC)S(=O)(=O)c1ccc2c3c(cccc13)C(=O)S2 | -4.76 | 16.2% (inactive) |
| CCC(O)CNc1nc(-n2nc(C)cc2C)nc2sc3c(c12)CC(C)(C)OC3 (stereo not given) | -4.55 | 4.83% (inactive) |
| CC(C)(C)n1nnnc1C(c1ccc(F)cc1)N1CCN(Cc2ccc3c(c2)OCO3)CC1 (stereo not given) | -18.2 | 15% (inactive) |
| Cc1ccc(C(=O)N2CCCC2)c(F)c1F | 20 | 0.21% (inactive) |
| COC(=O)c1sc(=S)n(-c2ccc(Cl)cc2)c1C | 14.5 | 9.64% (inactive) |
| CC(C)(C)N1CC(c2nc3ccccc3n2Cc2ccc(F)cc2)CC1=O (stereo not given) | 20 | 5% (inactive) |
| COC(=O)CNC(=O)c1ccccc1F | 16.3 | 19.7% (inactive) |
| COc1ccc(C)cc1S(=O)(=O)NCCc1ccccc1 | 12.9 | 4.64% (inactive) |
| Cc1cc(C)cc(NC(=O)C2CCN(c3nc(C)cc(C)n3)CC2)c1 | -2.94 | 5.33% (inactive) |
| CCn1nccc1C(=O)Nc1ccc(Cl)c(Cl)c1 | -8.33 | 12.8% (inactive) |
| COc1ccc(N2CCN(Cc3ccc(Br)s3)CC2)cc1 | 10 | 16.1% (inactive) |
| Cc1ccc(S(=O)(=O)Oc2ccc(/C=N/NC(=O)c3c(Cl)cnn3C)cc2)cc1 | 0 | 11.2% (inactive) |
| CCCc1nc(NCc2ccc3c(c2)OCO3)c2nnn(Cc3ccccc3Cl)c2n1 | -4.84 | -14.3% (inactive) |
| O=c1[nH]nc(CSCc2ccccc2Cl)[nH]1 | -3.13 | -3.79% (inactive) |
| CC(C)N(C(=O)COC(=O)c1ccccc1C(=O)N1CCN(c2ccc(F)cc2)CC1)C(C)C | -1.35 | -10% (inactive) |
| O=C(CCC(=O)OCC(F)(F)C(F)F)NCc1ccccc1 | 8.11 | 2.5% (inactive) |
| O=C(Nc1ccccc1-c1nnn(CC(=O)N2CCCc3ccccc32)n1)c1cccc(Cl)c1 | 4.35 | -12.9% (inactive) |
| Cc1ccc(Cc2c(C)nc3nc(SCC(=O)NCCN4CCOCC4)nn3c2C)cc1 | 0 | 3.33% (inactive) |

| SMILES | growth inhibition [1] [%] | growth inhibition (S. cerevisiae wild-type growth) |
| --- | --- | --- |
| CCC(c1nnnn1C1CCCC1)N1CCN(C(=O)c2ccco2)CC1 (stereo not given) | -13.6 | -4.24% (inactive) |
| CCCc1nc2sc3c(c2c(=O)n1NC(=O)CCCl)CCCC3 | 9.3 | -7.93% (inactive) |
| CC(C)(C)C(=O)Cn1c(NCCO)nc2ccccc21 | -6.25 | 21% (inactive) |
| COc1cc2c(cc1OC)C(C(C)C)=NC(C)(C)C2 | 3.13 | 7.59% (inactive) |
| CCC(=NC1CC(C)(C)NC(C)(C)C1)C1=C(O)CC(C)(C)CC1=O | 14.8 | 23.3% (inactive) |
| COc1cccc2c1OCC1COc3c(c(=O)n(C)c(=O)n3C)C21 (stereo not given) | 8.33 | 14.8% (inactive) |
| CS(=O)(=O)N(CC(=O)N1CCN(c2ccc(F)cc2)CC1)C1CCCCC1 | 4.76 | 3.1% (inactive) |
| CC(=O)Nc1ccccc1OC(=O)N1CCOCC1 | 2.94 | 27.7% (inactive) |
| OC(c1ccccc1)c1nccn1Cc1ccccc1 (stereo not given) | 6.98 | 31% (inactive) |
| CCc1ccc(NC(=O)CN2C(=O)CSC2=O)cc1 | -8.82 | 5% (inactive) |
| O=C(CCc1ccccc1)NCc1cccnc1 | 4.55 | -12.1% (inactive) |
| Cc1cc(C(=O)Nc2ccccc2N2CCOCC2)c2ccccc2n1 | 15.2 | 28.1% (inactive) |
| CCOCCOCCC(C(=O)O)P(=O)(c1ccccc1)c1ccccc1 (stereo not given) | 16.7 | 13.8% (inactive) |
| COc1ccc(OCC(=O)N2CCOCC2)cc1 | 17.9 | 15.5% (inactive) |
| CC(OC(=O)CN1C(=O)C2CCCCC2C1=O)C(=O)Nc1ncc(Cl)cc1Cl (stereo not given) | 15.2 | 19.3% (inactive) |
| C/C(=N\NC(=O)c1nc(C)cc(C)n1)c1ccccc1 | 24.3 | 15.2% (inactive) |
| CCOC(=O)C1C(=O)NCC1c1ccccc1 (stereo not given) | 22.1 | 11.5% (inactive) |
| O=C(C1CCC(C(=O)N2CCCC2)CC1)N1CCCC1 (stereo not given) | -12.9 | -0.38% (inactive) |
| COC(=O)C1CCN(CC(N)=O)CC1 | 17.5 | 20.8% (inactive) |
| CCOC(=O)C1=C(C)NC(SC)=NC1c1ccccc1 (stereo not given) | -3.45 | -15.1% (inactive) |
